This is a sample that favours compounds with a hit; in the whole collection about 3.9% have one here.
SR-BI uptake up: enhances SR-BI lipid uptake from DiI-HDL; 320,000 tested, 0.096% active; CHO ldlA[mSR-BI] cells, DiI-HDL uptake fluorescence, 3 h; 100 = double the neutral-control signal; AID 504775; activation, % at 12.5 µM;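 active means mean replicate activation of at least 60% and every replicate at or above 60%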
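Assay system: CHO ldlA[mSR-BI] cells, LDL receptor-null, SR-BI overexpressing; medium: Ham's F12 with 0.5% BSA, HEPES 25 mM, pH 7.4; also added: DiI-HDL 10 µg/mL; timing: 3 h uptake period with compound, 37 °C; signal: DiI fluorescence, bottom read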
SR-BI DiI inh: inhibitors of mouse SR-BI mediated HDL lipid uptake; ldlA[mSR-BI] CHO cells, DiI-HDL uptake fluorescence, 3 h; inhibition, % at 12.5 µM; AID 488896; 320,000 tested, 0.96% active;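 active means mean replicate inhibition of at least 70% and a set share of replicates each scoring 70 or more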
Target sequence (Q61009 whole entry, looked up): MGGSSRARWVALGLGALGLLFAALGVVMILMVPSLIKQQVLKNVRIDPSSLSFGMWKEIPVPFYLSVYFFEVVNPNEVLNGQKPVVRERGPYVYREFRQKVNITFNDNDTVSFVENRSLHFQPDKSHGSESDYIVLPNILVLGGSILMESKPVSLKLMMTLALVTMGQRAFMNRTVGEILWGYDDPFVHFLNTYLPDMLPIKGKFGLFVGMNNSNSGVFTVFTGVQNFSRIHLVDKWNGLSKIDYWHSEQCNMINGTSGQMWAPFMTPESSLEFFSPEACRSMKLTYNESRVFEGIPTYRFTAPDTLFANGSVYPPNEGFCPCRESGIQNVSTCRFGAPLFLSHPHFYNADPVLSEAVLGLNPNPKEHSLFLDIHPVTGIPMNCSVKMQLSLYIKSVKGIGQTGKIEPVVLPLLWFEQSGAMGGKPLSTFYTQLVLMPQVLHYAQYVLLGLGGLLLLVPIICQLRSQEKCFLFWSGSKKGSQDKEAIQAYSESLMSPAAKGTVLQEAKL
AHR act: human AHR activation | P35869 | AHR-responsive luciferase reporter cells, luminescence | activation, % at 5 µM | 320,000 tested, 2.5% active | AID 2796; in the data active means activation above about 47%
GAA850 FXN act: activators of GAA850 frataxin (FXN) promoter; HEK293 lucGAA850 FXN promoter luciferase reporter, 24 h; percent of 10 µM SAHA response; 360,000 tested, 0.56% active; activation, % at 6 µM; AID 540364;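 active means activation above the average of all compounds screened plus 3 SD, cutoff fixed separately per campaign, cut at about 7.5% in these data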
ABCB6 inh 2: blocks the human ABCB6 transporter; K562-ABCB6 porphyrin accumulation, flow cytometry, 1 h; active compounds read low; AID 602162; 360,000 tested, 0.19% active; Q9NP58; fluorescence ratio to DMSO, % at 10 µM;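 active means fluorescence ratio to DMSO below 75%, the collection mean minus 3 SD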;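 further: signal is porphyrin accumulated inside mitochondria; lower ratio means ABCB6 inhibition with less porphyrin fluorescence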
HIF activator: HIF pathway transcriptional activation; 300,000 tested, 0.32% active; activation, % at 7.5 µM (by protocol); U2OS HRE-luciferase reporter, luminescence; normalized: DMSO 0%, desferrioxamine 100%; AID 1910;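 active means mean activation of at least 10% of the iron chelator positive control signal, with at least half of replicates also reaching 10%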
Each line names hits and unclear results; the compound was inactive in the other large screens.

COc1ccc(-c2cc(=O)c3cc(C)ccc3[nH]2)cc1	none
Cn1c(CN2CCCCC2)c(C#N)c2ccccc21	none
CCOc1ccc(-n2c(C)c3c(C)nnc(C)c3c2C)cc1	none (no result: SR-BI uptake up, SR-BI DiI inh, AHR act, HIF activator)
Fc1ccc(-n2nnc(-c3ccnc4ccccc34)n2)cc1	AHR act 54.5
COc1ccccc1CNC(=O)c1ccc(Br)o1	none
CCC(C)(C)C1CCC(=NNC(=S)Nc2cccnc2)CC1 (configuration not stated)	AHR act 69.2
CN1CC=C2C(C#N)=C(N)C(C#N)(C#N)C(CCc3ccccc3)C2C1 (configuration not stated)	AHR act 56.1
CCOC(=O)C1=C(C)OC(N)=C(C#N)C1c1ccc(C)o1 (configuration not stated)	none (no result: HIF activator)
Cc1nc(C(F)(F)F)nc(Nc2ccc(Br)cc2)c1C#N	AHR act 51
CCc1ccc2oc(-c3cc(N)ccc3Cl)nc2c1	AHR act 49
CC(C)CN1CCC(=O)N([C@H](CSc2ccccc2)Cc2ccccc2)CC1	none
COc1cccc2cc(-c3nc(-c4cccs4)cs3)c(=O)oc12	AHR act 47.6
Cc1ccsc1/C=N/NC(=O)c1ccccn1	none
Cc1sc2ncnc(Nc3ccc(N4CCOCC4)cc3)c2c1-c1ccccc1	SR-BI DiI inh 76
CCn1c(CSc2nc3ccccc3[nH]2)nc2cc(C(=O)O)ccc21	AHR act 60
Cn1nc(-c2ccc(Cl)cc2)c2cc(C(=O)NCC3CCCO3)sc21 (configuration not stated)	SR-BI DiI inh 87, AHR act 57 (no result: HIF activator)
COc1ccccc1C(=O)NNC(=O)CN1C(=O)c2ccccc2C1=O	none
COc1cc(-c2cc3nc4ccccc4n3c(N)c2C#N)cc(OC)c1OC	none (no result: SR-BI uptake up, SR-BI DiI inh)
CC(C)c1c(C(=O)N/N=C/c2ccc(C(F)(F)F)cc2)nnn1-c1nonc1N	SR-BI DiI inh 77
CCOc1ccc(-c2nnc(-c3ccncc3)o2)cc1	AHR act 61 (no result: SR-BI uptake up)
NS(=O)(=O)c1ccc(Nc2nc(-c3ccc(O)cc3O)cs2)cc1	none
O=S(=O)(NC1CCCCC1)c1ccc(-c2csnn2)s1	none
O=C(C1CCN(c2nnc(-n3cccc3)s2)CC1)N1CCN(c2cccc(C(F)(F)F)c2)CC1	SR-BI DiI inh 71.9
Cc1ccc(NC(=S)c2ccc(N(C)C)cc2)cc1	none
COc1ccc(-c2nnc(OCc3ccccc3)c3ccccc23)cc1	AHR act 56
CC(OC(=O)C1CCN(S(=O)(=O)c2ccc(C(C)(C)C)cc2)CC1)C(=O)N1CCOCC1 (configuration not stated)	none
CN(C)c1ccc(/C=[N+](\[O-])C(C)(C)/C=N/O)cc1	none
Cc1ccc(NC(=O)COC(=O)CN2C(=O)c3ccccc3C2=O)cc1S(=O)(=O)N(C)C	none
O=C1Nc2ccccc2O/C1=C\c1c(F)cccc1Cl	AHR act 49.1
CCOC(=O)N1CCN(C(=O)c2ccc(Cn3c(=S)[nH]c4cc(OCC)c(OCC)cc4c3=O)cc2)CC1	HIF activator 18
CCOC(=O)N1CCN(C(=O)c2ccc(Cn3c(=S)[nH]c4cc5c(cc4c3=O)OCO5)cc2)CC1	none
O=C(NCc1nnc(SCC(=O)N2CCCC2)o1)c1c(F)cccc1Cl	none
Cc1ccc(C2=N/C(=C\N3CCCCC3)C(=O)O2)cc1	none
CC1=NN(c2ccccc2)C(=O)C1N=Nc1ccc(N)cc1 (configuration not stated)	AHR act 49
CCN(CC)S(=O)(=O)c1ccc(C(=O)Nc2cc3oc4ccccc4c3cc2OC)cc1	AHR act 51.4
Cc1ccc(-c2cn3cccc(C)c3n2)cc1	none (no result: AHR act)
COc1cccc(OC)c1C(=O)Nc1ccccc1N1CCCC1	none
c1ccc2c(c1)nc(Nc1ccc3c(c1)OCO3)c1nnnn12	AHR act 120
CC(C)CC(=O)Nc1cccc(-c2csc(-c3ccccc3)n2)c1	none
NC(=O)c1c(NC(=O)COC(=O)c2ccc(S(=O)(=O)Nc3ccccc3)cc2)sc2c1CCCC2	SR-BI DiI inh 95.1
CCOC(=O)C1=C(CN2CCN(c3ccc(F)cc3)CC2)NC(=O)NC1c1cccs1 (configuration not stated)	SR-BI DiI inh 78.3
CCN(CC(=O)NCc1cccs1)C(=O)c1cccc(Cl)c1	none (no result: HIF activator)

Compound activity as filed in PubChem BioAssay.
